Assay results from different studies.
Each line is one published result; the experiments were not run side by side.
Observed: metabolic stability
Species: human

SMILES | sample | tested at | time | pH | endpoint | result
NC(=O)N1c2ccccc2C=Cc2ccccc21 | liver microsomes | 1 µM |  |  | microsomal CLint | < 3 µL/min/mg
Cc1ccc(Cn2cc(C(=O)NN)c(=O)c3cc(Oc4ccccc4)ccc32)cc1 | liver microsomes | 1 µM |  |  | microsomal CLint | < 11.6 µL/min/mg
CCn1cc(C)c2c(C(O)c3ccc(Cl)c(F)c3)n(C)nc2c1=O (stereo not shown) | liver microsomes | 0.5 µM |  | pH 7.4 | microsomal CLint | 23 µL/min/mg
CC(C)C[C@H](NC(=O)[C@@H]1COCCCCCC(=O)N2CC[C@H]2C(=O)N1)C(=O)[C@@]1(C)CO1 | liver microsomes | 2 µM | 1 h |  | scaled CLint | 29 mL/min/kg
CCC(CC)COC(=O)[C@H](C)N[P@](=O)(OC[C@@H]1C[C@@H](O)[C@H](n2cnc3c(N)ncnc32)O1)Oc1ccccc1 | liver microsomes | 1 µM |  |  | microsomal CLint | 2120 µL/min/mg
Cn1nc2c(=O)n(C3CC3)ccc2c1[C@](O)(c1cnc(C(F)(F)F)c(Cl)c1)C(F)(F)F | hepatocytes | 0.5 µM |  | pH 7.4 | hepatocyte CLint | 0.5 µL/min/10⁶ cells
CC[N+]1(C)CCN(c2ccc(C(=O)Nc3cccc(C)n3)cc2)CC1 | liver microsomes |  |  |  | microsomal CLint | < 3 µL/min/mg
CCn1ccc2c([C@](O)(c3cnc(C(F)(F)F)c(Cl)c3)C3CC3)n(C)nc2c1=O | liver microsomes | 0.5 µM |  | pH 7.4 | microsomal CLint | < 3 µL/min/mg
COc1ccc([C@@H]2Sc3ccccc3N(CCN(C)C)C(=O)[C@@H]2OC(C)=O)cc1 | liver microsomes |  |  |  | microsomal CLint | 26 µL/min/mg
Nc1ncnc2c1ncn2[C@@H]1O[C@H](CO)C[C@H]1O | liver microsomes | 1 µM |  |  | microsomal CLint | 142 µL/min/mg
CCN(CCN)c1ccc(Nc2cc(NC3CC3)n3ncc(C#N)c3n2)cc1-n1cnnc1 | liver microsomes |  |  |  | scaled CLint | < 6.8 mL/min/kg
Cn1nc2c(=O)n(C3CC3)nc(C3CC3)c2c1Cc1ccc(C(F)(F)F)c(F)c1 | liver microsomes | 0.5 µM |  | pH 7.4 | microsomal CLint | 4.6 µL/min/mg
CC(C)C[C@H](NC(=O)[C@@H]1COCCCCCC(=O)N2CC(F)(F)C[C@H]2C(=O)N1)C(=O)[C@@]1(C)CO1 | liver microsomes | 2 µM | 1 h |  | scaled CLint | 57.6 mL/min/kg
CC[C@@](O)(c1cnc(C(F)(F)F)c(Cl)c1)c1c2ccn(C3CC3)c(=O)c2nn1C | hepatocytes | 0.5 µM |  | pH 7.4 | hepatocyte CLint | 1.6 µL/min/10⁶ cells
O=c1ccc2cc(O)ccc2o1 | liver microsomes |  |  |  | microsomal CLint | 22 µL/min/mg
C[C@]1(C(=O)[C@H](Cc2ccccc2)NC(=O)[C@@H]2COCCCCCC(=O)N3C[C@H](F)C[C@H]3C(=O)N2)CO1 | liver microsomes | 2 µM | 1 h |  | scaled CLint | 93.1 mL/min/kg
O=C1CC[C@H](N2Cc3cc(N4CCN(CC5CCN(c6ccc([C@@H]7c8ccc(O)cc8CC[C@@H]7c7ccccc7)cc6)CC5)CC4)ccc3C2=O)C(=O)N1 | hepatocytes | 1 µM |  |  | hepatocyte CLint | 13 µL/min/10⁶ cells
CC(C)C[C@H](NC(=O)[C@H](CCc1ccccc1)NC(=O)CN1CCOCC1)C(=O)N[C@@H](Cc1ccccc1)C(=O)N[C@@H](CC(C)C)C(=O)[C@@]1(C)CO1 | liver microsomes | 2 µM | 1 h |  | scaled CLint | 931 mL/min/kg
CC1(CN)CCN(c2cnc3c(Sc4ccncc4Cl)n[nH]c3n2)CC1 | liver microsomes |  |  |  | scaled CLint | 34 mL/min/kg
